# From PubChem BioAssay AID809 (SRMLSC, 2007)
# Activity calls are given as the source filed them.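 Rule for the calls: active = EC50 for reversing nicotinamide-shortened yeast lifespan at or below a set limit; inactive = EC50 above that limit.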
# System: S. cerevisiae DeaD BB579, nicotinamide rescue growth, OD615 48 h
# Assay: BB579 yeast growth restoration under nicotinamide – S. cerevisiae, yeast lifespan extension project, dose response (AID 809)
# Summary of the method: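 System – S. cerevisiae DeaD strain BB579 · Buffer or medium – CSMM-D glucose restrictive medium · Times – culture pre-incubation 4 h, then compound exposure 48 h, both 30 °C · Signal – OD615 absorbance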
row,SMILES,EC50
1,CCc1nnc(N2C(=O)c3ccc(Oc4ccc([N+](=O)[O-])cc4)cc3C2=O)s1,> 10 µM (inactive)
2,CCNCCNC(=O)c1c(O)c2cccc3c2n(c1=O)CCC3,6.32 µM
3,COc1cc(/C=C/C(=O)C2C(=O)C=C(C)OC2=O)cc(OC)c1O (stereo unspecified),6.69 µM
4,O=[N+]([O-])c1cc2oc3c(c2c(C=NCc2ccccc2)c1O)CCCC3,2.55 µM
5,Cc1ccc(C(=O)/C=C\C(=O)c2ccc(C)cc2)cc1,9.15 µM
6,Cc1cc(C=C2C(=O)N(C)C(=S)N(C)C2=O)c(C)n1-c1cccnc1,> 10 µM (inactive)
7,CCn1c(/N=C/c2ccccc2NS(=O)(=O)c2ccc(C)cc2)nc2ccccc21,3.3 µM
8,CCN(CC)Cc1c(O)c(Cl)cc2c(C)c(C)c(=O)oc12,> 10 µM (inactive)
9,COc1ccc(-c2cc(N)n(S(=O)(=O)c3c(F)c(F)c(F)c(F)c3F)n2)cc1OC,6.84 µM
10,Cc1ccsc1C(=O)Nc1nnc(-c2ccco2)o1,9.27 µM
11,O=S(=O)(ON(c1ccccc1)S(=O)(=O)c1ccccc1)c1ccccc1,> 10 µM (inactive)
12,C[C@]12CC[C@@H](O)C[C@@H]1CC[C@@H]1[C@@H]2CC[C@]2(C)[C@@H](O)CC[C@@H]12,> 10 µM (inactive)
13,Cc1n[nH]c(=O)n1-c1cccc(C(F)(F)F)c1,> 10 µM (inactive)
14,O=[N+]([O-])c1cc2oc3c(c2c(C=NCc2ccncc2)c1O)CCCC3,1.2 µM
15,O=C(N/N=C/c1ccccc1)c1c(O)c2ccccc2[nH]c1=O,0.58 µM
16,CCOC(=O)CS(=O)(=O)c1nc(-c2ccc(F)cc2)cc(C(F)(F)F)n1,5.71 µM
17,Cc1ccc(Oc2nc3ccccc3n3c(C)nnc23)c(C)c1,> 10 µM (inactive)
18,CCCc1cc(=O)oc2cc(C)c(CN3CCCC3)c(O)c12,6.15 µM
19,CC(=Nc1ccc2c(c1)nc(CO)n2C)C1=C(O)CC(C)(C)CC1=O,> 10 µM (inactive)
20,COc1ccc(-c2cc(C(F)(F)F)nc(S(C)(=O)=O)n2)cc1OC,8.76 µM
21,O=C(NC(=S)NNC(=O)c1ccc(Cl)cc1Cl)c1cccnc1,9.35 µM
22,C=CCn1c(C)cc(C(=O)CSc2nc3ccccc3c(=O)[nH]2)c1C,> 10 µM (inactive)

row,SMILES,EC50
1,Cc1nc2ccccc2n1-c1ccccc1,> 10 µM (inactive)
2,CC1C/C(=C\c2cccnc2)C(=O)/C(=C/c2cccnc2)C1 (stereo unspecified),4.26 µM
3,CN(Cc1c(O)ccc2c1oc(=O)c1ccccc12)C1CCCCC1,> 10 µM (inactive)
4,CNC(=O)/C(C#N)=C/c1c(F)cccc1Cl,7.85 µM
5,CCOC(=O)c1c(NC(=O)C2C3C=CC(C3)C2C(=O)O)sc2c1CCC(CC)C2 (stereo unspecified),> 10 µM (inactive)
6,CC1=CN2C(=N)/C(=C/c3ccc([N+](=O)[O-])o3)C(=O)N=C2S1,6.69 µM
7,c1ccc(-c2cc(N3CCOCC3)nc3ccccc23)cc1,> 10 µM (inactive)
8,COC(=O)C1=C(C(=O)OC)C(c2cc(Br)ccc2O)c2sc(=O)[nH]c2S1 (stereo unspecified),4.75 µM
9,O=C(CS(=O)c1ccc(C(F)(F)F)cc1[N+](=O)[O-])Oc1ccccc1 (stereo unspecified),5.19 µM
10,Cc1cc(C2C(C#N)=C(N)Oc3n[nH]c(C)c32)c(C)s1 (stereo unspecified),> 10 µM (inactive)
11,CCc1nc(SCC(=O)c2ccc3c(c2)OCCO3)c2ccccc2n1,> 10 µM (inactive)
12,O=C1NCC2=C1C(c1ccc(Br)cc1)Nc1ccccc1N2 (stereo unspecified),6.26 µM
13,O=c1cc(-c2ccccc2Cl)oc2ccc([N+](=O)[O-])c(O)c12,7.35 µM
14,O=CN(/C=C1\Sc2ccccc2C1=O)Cc1ccccc1,5.73 µM
15,COc1ccc(CNC(=O)C2CCN(c3nc(OC)nc(OC)n3)CC2)cc1,> 10 µM (inactive)
16,CN(C)/C=C(/C(=O)c1ccc(Cl)cc1Cl)S(=O)(=O)c1ccc(Cl)cc1,5.49 µM
17,O=Cc1ccccc1OS(=O)(=O)c1ccccc1,9.56 µM
18,CCn1c(=O)c2ccccc2n2c(SCC(=O)N3CCCc4ccccc43)nnc12,> 10 µM (inactive)
19,C=CCn1c(C)cc(C(=O)COc2ncnc3sccc23)c1C,9.94 µM
20,C/C(=N\NC(=O)c1ccccc1O)C1C(=O)c2ccccc2C1=O,< 0.078 µM
21,COc1ccccc1C(=O)Oc1cc(N)n(S(=O)(=O)c2ccc(C)cc2)n1,> 10 µM (inactive)
22,CC(C)n1c(-c2ccccc2F)n[nH]c1=S,> 10 µM (inactive)

row,SMILES,EC50
1,CC(C)=C1C(=O)NN(c2ccc(C)c(Cl)c2)C1=O,9.85 µM
2,COc1ccc(C(CNC(=O)c2cccc(Br)c2)N2CCCC2)cc1 (stereo unspecified),> 10 µM (inactive)
3,CCOC(=O)C1C(=O)C(C(C)=O)C(=O)CC1CC(C)SCC (stereo unspecified),2.06 µM
4,CC(=C1C(=O)c2ccccc2C1=O)N1CCN(c2ccccn2)CC1,7.21 µM
5,O=C1/C(=C/c2cccnc2)CCC/C1=C\c1cccnc1,7.04 µM
6,O=C(CSc1nc2ccccc2o1)c1cc2ccccc2oc1=O,> 10 µM (inactive)
7,CCCCOC(=O)CSc1nc2c(c(=O)[nH]c(=O)n2C)n1C/C=C(\C)Cl,> 10 µM (inactive)
8,Cc1cccc(OC(=O)n2c(=S)oc3cc(Cl)ccc32)c1,5.42 µM
9,O=C(c1c[nH]c(C(=O)C(Cl)(Cl)Cl)c1)c1ccccc1Cl,8.53 µM
10,Cc1ccc(-c2nc3ccc(Cl)cc3n2OC(=O)N(C)C)cc1,> 10 µM (inactive)
11,CCn1cc(C(=O)O)c(=O)c2ccc(C)nc21,3.62 µM
12,Cc1oc2c(c(=O)c1C)C(=O)CC(c1ccccc1)C2 (stereo unspecified),7.82 µM
13,O=C1C=CC2C(c3ccc4c(c3)OCO4)CC1N2Cc1ccccc1 (stereo unspecified),6.04 µM
14,CC1(C)CC2c3cccc(C(=O)O)c3C(=O)N2c2c1ccc1ccccc21 (stereo unspecified),2.84 µM
15,CCc1ccc(CC2S/C(=C(\C#N)C(C)=O)NC2=O)cc1 (stereo unspecified),> 10 µM (inactive)
16,O=C(NCc1ccco1)c1cc(C(=O)C2CCCCC2)c[nH]1,> 10 µM (inactive)
17,O=Cc1cccn1-c1sc2c(c1C(=O)O)CCCC2,> 10 µM (inactive)
18,CCOC(=O)C1C(c2cccs2)NC(=O)N(C)C1(O)C(F)(F)F (stereo unspecified),> 10 µM (inactive)
19,COCCn1c(SCC(=O)Nc2ccc(C)cc2)nc2c(oc3ccccc32)c1=O,> 10 µM (inactive)
20,COc1ccc(CC(=O)Nc2ccc3c(c2)CCC3)cc1S(=O)(=O)N1CCOCC1,> 10 µM (inactive)
21,COc1ccccc1C(=O)Oc1ccc2c(c1)O/C(=C\c1ccncc1)C2=O,> 10 µM (inactive)
22,COCCN(CCOC)S(=O)(=O)c1ccc(C(=O)Nc2sc3c(c2C(N)=O)CCCCC3)cc1,> 10 µM (inactive)

row,SMILES,EC50
1,COCCCN(C(=S)Nc1cc(Cl)cc(Cl)c1)C(C)c1ccncc1 (stereo unspecified),> 10 µM (inactive)
2,CCOC(=O)CCS(=O)(=O)c1nc(-c2ccccc2)cc(C(F)(F)F)n1,1.13 µM
3,CC(C)c1noc2ncc(C(=O)c3cc(Cl)cc(Cl)c3O)cc12,> 10 µM (inactive)
4,CC(c1ccco1)N(C(=O)c1ccccc1NS(=O)(=O)c1cc([N+](=O)[O-])ccc1Cl)c1ccccn1 (stereo unspecified),9.17 µM
5,C=C(C)CN(CC)C(=O)COc1ccc(S(=O)(=O)Nc2ccc(OC)cc2)cc1,> 10 µM (inactive)
6,Nn1c(-c2ccccn2)nnc1-c1ccccn1,> 10 µM (inactive)
7,N#Cc1cc(C(=O)c2cc(F)ccc2O)cn(-c2nccs2)c1=O,> 10 µM (inactive)
8,CN1CCC2(CC1)C(C#N)=C(N)NC(S)=C2C#N,> 10 µM (inactive)
9,CC(=NCCc1c(C)[nH]c2ccc(C)cc12)C1=C(O)CC(c2ccccc2)CC1=O (stereo unspecified),7.69 µM
10,CCN1CCCC1CNC(=O)COc1cc(=O)n(C)c2ccccc12 (stereo unspecified),> 10 µM (inactive)
11,CC(=O)Nc1c(O)nc(SCc2ccccc2C#N)[nH]c1=O,> 10 µM (inactive)
12,COc1ccc(C(=O)C(CN2CCOCC2)c2ccccc2)cc1F (stereo unspecified),4.62 µM
13,Cc1cc(C)cc(CC2CC(=O)N(c3ccc(Cl)cn3)C2=O)c1 (stereo unspecified),> 10 µM (inactive)
14,Cc1ccc(C(=O)NNC(=S)NC(=O)c2ccc(Cl)cc2)cc1,6.78 µM
15,CCCC(=Nc1ccccc1OC)C1=C(O)CC(c2ccccc2)CC1=O (stereo unspecified),3.21 µM
16,O=C1Nc2cc(Cl)c(Cl)cc2N(O)N1c1cc(Cl)cc(Cl)c1,> 10 µM (inactive)
17,c1ccc(-c2c(-c3ccccc3)n(Cc3ccco3)c3ncnc(NCCCn4ccnc4)c23)cc1,1.98 µM
18,Cn1nnnc1SCCNCC#Cc1ccccc1,> 10 µM (inactive)
19,COc1ccc(-c2cc(C(F)(F)F)nc(S(C)(=O)=O)n2)cc1,6.1 µM
20,CCCCC(=O)Nc1ccc(C(=O)NNC(=S)NC(=O)c2cccs2)cc1,8.39 µM
21,Cc1ccc(/C=C/C(=O)C2C(=O)c3ccccc3C2=O)cc1,8.56 µM
22,CCCCSc1nc(O)c(C2OC(=O)c3c2ccc(OC)c3OC)c(=O)n1C (stereo unspecified),5.79 µM

row,SMILES,EC50
1,O=C(NNC1=Nc2cccc3cccc1c23)c1ccccc1Br,> 10 µM (inactive)
2,CCOC(=O)CC1=NN(c2ccccc2)C(=O)/C1=C\c1ccc(OC)cc1OC,8.5 µM
3,Oc1ccc2ccccc2c1/C=N/c1nccs1,6.59 µM
4,CCn1c(/C=N/c2nc3ccccc3n2C)nc2ccccc21,> 10 µM (inactive)
5,Cc1cccc(N2C(=O)/C(=C\c3ccc(OC(F)F)cc3)c3ccccc3C2=O)c1,> 10 µM (inactive)
6,CC(=O)Oc1oc(-c2ccccc2)nc1C=Nc1ccccc1,5.95 µM
7,COc1ccc(/C=C(/C(=O)c2ccc(Cl)cc2Cl)n2cncn2)cc1,8.48 µM
8,Cc1cc(C)c(S(=O)(=O)c2ccccc2)c(OC(=O)c2ccc(Cl)cc2Cl)n1,7.48 µM
9,Cc1ccc(NC(=O)CN2CCN(CCN=CC3=C(O)CC(c4ccccc4)CC3=O)CC2)cc1 (stereo unspecified),9.58 µM
10,Cc1nn(C(C)(C)C)c(OC(=O)c2ccc(Br)o2)c1Sc1ccccc1,7.84 µM
11,CS(=O)(=O)Oc1ccc(Br)cc1/C=C1/N=C(c2ccco2)OC1=O,> 10 µM (inactive)
12,O=C(O)Cc1ccc(N=Cc2c(O)ccc3ccccc23)cc1,3.85 µM
13,CCN1C(=O)C(=Cc2ccc(C)s2)C(=O)N(CC)C1=S,3.74 µM
14,O=c1cc(O)c2c(=O)n(-c3ccccc3)c3c(c2o1)CCCCCC3,> 10 µM (inactive)
15,CCOC(=O)c1c(C)oc2c1c(C(c1cccnc1)N1CCOCC1)c(O)c1ccccc12 (stereo unspecified),> 10 µM (inactive)
16,O=C(Nc1scc(-c2ccc(F)cc2)c1C(=O)O)c1ccco1,3.15 µM
17,Cc1ccc(CNc2nc3ccccc3s2)s1,> 10 µM (inactive)
18,CCOc1ccc2nc(NCCNC(=O)Nc3ccccc3)c(C#N)cc2c1,> 10 µM (inactive)
